Tests used:
Format in all cases: cell-based
[1] = system: HIV-1 NL4-3 Nanoluc-sec; conditions: for SI, selectivity index, calculated as CC50/EC50: CC50 (MT4) / EC50 (HIV-1 in MT4)
[2] = Cytotoxicity against U937 cell; conditions: human, U937 cells
Summary of the method: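 Cells cultured 3 days with test compound over a concentration range. Viability read by CytoTox-Glo cytotoxicity assay per manufacturer's protocol, same method as for MT4 cells. CC50 taken as the concentration giving 50% reduction in cell viability.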

[3] = system: T cell latent HIV-1 model JLat-A2; assay: FACS analysis of GFP-expressing J-Lat; conditions: JLat-A2, 10 and 50 nM, 72 h
Summary of the method: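 J-Lat (A2) latently infected cells at 1×10⁶ cells/well, incubated with test compounds at various concentrations, 37 °C, 72 h. GFP-expressing cells scored by flow cytometry.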

[4] = CytoTox-Glo cytotoxicity assay in MT4 cells; conditions: human

| Structure (SMILES) | SI, selectivity index, calculated as CC50/EC50 [1] | also measured |
| --- | --- | --- |
| COc1ccc(C(=O)O[C@@H]2C(C)=C[C@@H]3C(=O)[C@]4(C=C(C)[C@H](O)[C@@]24O)[C@H](C)C[C@@H]2[C@H]3C2(C)C)cc1 [Compound 12b, 5-(p-methoxybenzoyl)-20-deoxyingenol] | >20 |  |
| CC1=C[C@@H]2C(=O)[C@]3(C=C(C)[C@H](OC(=O)/C=C/c4ccccc4)[C@@]3(O)[C@@H]1O)[C@H](C)C[C@@H]1[C@H]2C1(C)C [Compound 13a, 3-(trans-Cinnamoyl)-20-deoxyingenol] | >45 |  |
| CCCCCCCCCCCC(=O)O[C@@]12C[C@@H](C)[C@]34C=C(C)[C@H](O)[C@@]3(O)[C@H](O)C(CO)=C[C@H](C4=O)[C@@H]1C2(C)C [Compound 11, 13-oxyingenol-13-dodecanoate] | >273 |  |
| C=C1[C@H](OC(=O)c2ccccc2)[C@H]2[C@@H](OC(C)=O)[C@](C)(O)[C@H](OC(C)=O)[C@]2(O)C(=O)[C@@H](C)[C@H]2O[C@@H]2C(C)(C)C(=O)[C@H](O)[C@H]1OC(=O)c1ccccc1 [Compound 7, kansuinin C] |  | anti-HIV activity ([1]; jatrophane diterpenoids isolated from E3-fraction): no anti-HIV activity |
| C/C=C/C(=O)O[C@H]1C(C)=C[C@]23C(=O)[C@@H](C=C(C)[C@@H](O)[C@]12O)[C@H]1[C@@H](C[C@H]3C)C1(C)C [Compound 15a, 3-Crotonoyl-20-deoxyingenol] | >17 |  |
| C/C=C(/C)C(=O)O[C@H]1C(C)=C[C@]23C(=O)[C@@H](C=C(C)[C@@H](O)[C@]12O)[C@H]1[C@@H](C[C@H]3C)C1(C)C [Compound 17, 3-angeloyl-20-deoxyingenol] | >22.8 |  |
| CC(=O)OCC1=C[C@@H]2C(=O)[C@]3(C=C(C)[C@H](O)[C@@]3(O)[C@@H]1O)[C@H](C)C[C@@H]1[C@H]2C1(C)C [Compound 4, ingenol monoacetate] | >10 |  |
| CC1=C[C@@H]2C(=O)[C@]3(C=C(C)[C@H](OC(=O)c4ccccc4)[C@@]3(O)[C@@H]1O)[C@H](C)C[C@@H]1[C@H]2C1(C)C [Compound 2, 3-O-benzoyl-20-deoxyingenol] | >302 |  |
| C/C=C/C(=O)O[C@@H]1C(C)=C[C@@H]2C(=O)[C@]3(C=C(C)[C@H](O)[C@@]13O)[C@H](C)C[C@@H]1[C@H]2C1(C)C [Compound 15b, 5-crotonoyl-20-deoxyingenol] | >16 |  |
| CC1=C[C@@H]2C(=O)[C@]3(C=C(C)[C@H](O)[C@@]3(O)[C@@H]1OC(=O)c1ccccc1)[C@H](C)C[C@@H]1[C@H]2C1(C)C [Compound 1, 5-O-benzoyl-20-deoxyingenol] | >216 |  |
| CCCCCCCCCCCC(=O)O[C@@]12C[C@@H](C)[C@]34C=C(C)[C@H](OC(=O)C(C)C(C)C)[C@@]3(O)[C@H](O)C(CO)=C[C@H](C4=O)[C@@H]1C2(C)C (some centres unmarked) [Compound 5, 3-O-(2,3-dimethylbutanoyl)-13-O-dodecanoylingenol] | >7500 |  |
| CC1=C[C@]23C(=O)[C@@H](C=C(CO)[C@@H](O)[C@]2(O)[C@H]1OC(=O)c1ccc2ccccc2c1)[C@H]1[C@@H](C[C@H]3C)C1(C)C [Compound 23, 3-(2-Naphthoyl)ingenol] | >6153 | CC50 at 3 days [2]: > 2 µM; activation of green fluorescent protein (GFP) expression [3]: comparable potency |
| CC(=O)O[C@H]1C(C)=C[C@]23C(=O)[C@@H](C=C(C)[C@@H](OC(=O)c4ccccc4)[C@]12O)[C@H]1[C@@H](C[C@H]3C)C1(C)C [Compound 3, kansuiphorin C] | >23 |  |
| CC1=C[C@@H]2C(=O)[C@]3(C=C(C)[C@H](OC(=O)c4ccc5ccccc5c4)[C@@]3(O)[C@@H]1O)[C@H](C)C[C@@H]1[C@H]2C1(C)C [Compound 14a, 3-(2-Naphthoyl)-20-deoxyingenol] | >543 |  |
| COc1ccc(C(=O)O[C@H]2C(C)=C[C@]34C(=O)[C@@H](C=C(C)[C@@H](O)[C@]23O)[C@H]2[C@@H](C[C@H]4C)C2(C)C)cc1 [Compound 12a, 3-(p-Methoxybenzoyl)-20-deoxyingenol] | >64 |  |
| C/C=C(\C)C(=O)O[C@H]1C(C)=C[C@]23C(=O)[C@@H](C=C(C)[C@@H](O)[C@]12O)[C@H]1[C@@H](C[C@H]3C)C1(C)C [Compound 16, 3-Tigloyl-20-deoxyingenol] | >46 | CC50 at 3 days [4]: > 9.7 µM |
| CC1=C[C@@H]2C(=O)[C@]3(C=C(C)[C@H](O)[C@@]3(O)[C@@H]1OC(=O)/C=C/c1ccccc1)[C@H](C)C[C@@H]1[C@H]2C1(C)C [Compound 13b, 5-(trans-cinnamoyl)-20-deoxyingenol] | >22 |  |
| CCCCCCCC(=O)O[C@H]1C(C)=C[C@]23C(=O)[C@@H](C=C(C)[C@@H](O)[C@]12O)[C@H]1[C@@H](C[C@H]3C)C1(C)C [Compound 18, 3-Octanoyl-20-deoxyingenol] | >59.9 |  |
| C/C=C(/C)C(=O)O[C@H]1C(C)=C[C@]23C(=O)[C@@H](C=C(CO)[C@@H](O)[C@]12O)[C@H]1[C@@H](C[C@H]3C)C1(C)C [Compound 22, 3-Angeloylingenol] | >2067 | activation of green fluorescent protein (GFP) expression [3]: comparable potency |

Source: paper PMC6217806 (European journal of medicinal chemistry, 2018)
